Experimental data: PubChem BioAssay AID602228 (Southern Research Specialized Biocontainment Screening …, 2012)
Inconclusive results are not listed. The source made the active and inactive calls.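 The calls were made as follows: active = viability below 80% at one or more tested concentrations; inconclusive = replicate runs disagree on the 80% viability cutoff; inactive = viability above 80% at every tested concentration.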

Assays:
[1] = test system: Vero E6 viability, CellTiter-Glo luminescence, 72 h; test: viability loss in Vero E6 cells – cell-based, set 2, cytotoxicity control for PfM1AAP inhibitor project, dose response (AID 602228)
Procedure, shortened: (§1)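 Assay system: Vero E6 cell line / Medium: E-MEM plus 10% FBS / Doses: 10 concentrations, 2-fold dilution steps / Times: 72 h treatment at 37 °C / Measured by: CellTiter-Glo ATP luminescence / Read-out basis: % viability and CC50 from 4-parameter curve / Benchmarks: vehicle-treated cell wells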

[2] = as above; settings: Vero E6 viability, CellTiter-Glo luminescence, 72 h; at 50 µM (top of the series)
Procedure, shortened: as §1

Structure (SMILES)	CC50 [1] [µM]	viability [2]
O=C(NCc1ccc(Cl)cc1)C1CCN(S(=O)(=O)c2ccc(Br)s2)CC1	17.7	
O=C(NCc1ccccc1)C1CCN(S(=O)(=O)c2ccc(Br)s2)CC1	47.4	
O=C(NCc1ccc2c(c1)OCO2)C1CCN(S(=O)(=O)c2ccc(Br)s2)CC1		89.3% (inactive)
O=C(NCc1ccc(F)cc1)C1CCN(S(=O)(=O)c2ccc(Br)s2)CC1	39.6	
CC[C@H](C)[C@H](NS(=O)(=O)c1ccc(Br)s1)C(=O)NCc1ccc2c(c1)OCO2		95.3% (inactive)
